Data on 24 compounds can be found in ChEMBL document CHEMBL4390664, “3,5-Diaryl-1H-pyrazolo[3,4-b]pyridines as potent tubulin polymerization inhibitors: Rational design, synthesis and biological evaluation” (Eur J Med Chem, 2019).

In general, IC50 refers to the concentration needed to halve the response being measured.

Active and inactive are the calls of the source. The calls are words filed in the database; no cut-off is given here. Bounds are passed on as bounds.

For assay [1], the system named is SGC-7901. The experiment in a line: Antiproliferative activity against human SGC7901 cells assessed as reduction in cell growth incubated for 72 hrs by MTT assay. The class given is functional, cell-based. To be noted: SGC-7901, 72 h. A general note: Tetrazolium assays rely on reduction of a dye to a coloured formazan, in cell work by metabolically active cells.

Assay [2] has as its system A549. The experiment in a line: Antiproliferative activity against human A549 cells assessed as reduction in cell growth incubated for 72 hrs by MTT assay. The format is functional, cell-based. To be noted: A549, 72 h.
The test system of assay [3] is HeLa. The experiment in a line: Antiproliferative activity against human HeLa cells assessed as reduction in cell growth incubated for 72 hrs by MTT assay. The format is functional, cell-based.
For assay [4], the system named is L929. The experiment in a line: Cytotoxicity against mouse L929 cells assessed as reduction in cell growth incubated for 72 hrs by MTT assay. The format is cell-based. The following applies: L929, 72 h.
Assay [5] deals with SGC-7901. Nature of the assay: Induction of morphological changes in human SGC7901 cells assessed as destruction of cytoskeleton at 36 nM incubated for 24 hrs by immunofluorescence assay. The format is functional, cell-based. A digest of the protocol: (§1)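 SGC-7901 cells were exposed to compound at 26 or 36 nM for 24 h, then immunostained. Microtubules and unassembled tubulin were stained green and nuclei blue. Microtubule network and cell morphology were examined by fluorescence imaging.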

Assay [6] has as its system SGC-7901. The experiment in a line: Induction of morphological changes in human SGC7901 cells assessed as cell rounding at 36 nM incubated for 24 hrs by immunofluorescence assay. The class given is functional, cell-based. A digest of the protocol:
as §1

Assay [7] has as its system SGC-7901. The experiment in a line: Induction of morphological changes in human SGC7901 cells assessed as formation of multinucleated cells at 36 nM incubated for 24 hrs by immunofluorescence assay. The format is functional, cell-based. An outline of the steps: as §1
The test system of assay [8] is SGC-7901. The experiment in a line: Cell cycle arrest in human SGC7901 cells assessed as decrease of G1 cell population at 36 nM incubated for 0 to 72 hrs by flow cytometry analysis. The format is functional, cell-based. On the technique in general: Flow cytometry measures light scatter and fluorescence of single cells or particles in a stream.
Assay [9] concerns SGC-7901. Nature of the assay: Cell cycle arrest in human SGC7901 cells assessed as increase of G2/M cell population at 36 nM incubated for 0 to 72 hrs by flow cytometry analysis. The format is functional, cell-based.
Assay [10] relates to SGC-7901. Nature of the assay: Induction of multinucleated cell formation in human SGC7901 cells at 36 nM incubated for 0 to 72 hrs by flow cytometry analysis. The format is functional, cell-based.
The target of assay [11] is T1, Tubulin (Sus scrofa) (UniProt P02554+P02550). Nature of the assay: Inhibition of porcine brain tubulin polymerization at 10 uM measured at 1 min intervals for 80 mins by fluorimetry.
In assay [12] the test system is SGC-7901. Nature of the assay: Induction of morphological changes in human SGC7901 cells assessed as destruction of cytoskeleton at 26 nM incubated for 24 hrs by immunofluorescence assay. The format is functional, cell-based. An outline of the steps:
as §1

In assay [13] the test system is SGC-7901. Nature of the assay: Induction of morphological changes in human SGC7901 cells assessed as cell rounding at 26 nM incubated for 24 hrs by immunofluorescence assay. The class given is functional, cell-based. A digest of the protocol:
as §1

Assay [14] deals with SGC-7901. The experiment in a line: Induction of morphological changes in human SGC7901 cells assessed as formation of multinucleated cells at 26 nM incubated for 24 hrs by immunofluorescence assay. The format is functional, cell-based. A digest of the protocol:
as §1

For assay [15], the system named is SGC-7901. The experiment in a line: Cell cycle arrest in human SGC7901 cells assessed as accumulation of G2/M cell population at 26 nM incubated for 12 hrs by flow cytometry analysis (reference value: 24.47%). The class given is functional.
For assay [16], the target named is T1, Tubulin (Sus scrofa). Nature of the assay: Inhibition of porcine brain tubulin polymerization measured at 1 min intervals for 80 mins by fluorimetry.
For assay [17], the target named is T1, Tubulin (Sus scrofa). Nature of the assay: Inhibition of porcine brain tubulin polymerization at 12.5 to 100 uM measured at 1 min intervals for 80 mins by fluorimetry.

T1 sequence (P02550 whole entry, looked up): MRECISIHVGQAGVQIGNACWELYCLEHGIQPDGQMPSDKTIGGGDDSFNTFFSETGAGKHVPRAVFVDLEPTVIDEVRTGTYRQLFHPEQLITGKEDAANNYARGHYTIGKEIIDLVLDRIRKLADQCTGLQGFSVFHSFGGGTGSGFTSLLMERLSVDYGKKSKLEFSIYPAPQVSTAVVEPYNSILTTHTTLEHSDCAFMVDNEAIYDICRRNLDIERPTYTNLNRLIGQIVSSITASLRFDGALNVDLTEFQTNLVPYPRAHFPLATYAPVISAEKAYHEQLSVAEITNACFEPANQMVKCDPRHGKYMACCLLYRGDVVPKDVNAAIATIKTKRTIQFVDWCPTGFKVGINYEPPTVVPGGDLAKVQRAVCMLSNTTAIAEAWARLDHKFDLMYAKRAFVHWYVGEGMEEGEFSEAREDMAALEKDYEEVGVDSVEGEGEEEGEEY
T1 sequence (P02554 whole entry, looked up): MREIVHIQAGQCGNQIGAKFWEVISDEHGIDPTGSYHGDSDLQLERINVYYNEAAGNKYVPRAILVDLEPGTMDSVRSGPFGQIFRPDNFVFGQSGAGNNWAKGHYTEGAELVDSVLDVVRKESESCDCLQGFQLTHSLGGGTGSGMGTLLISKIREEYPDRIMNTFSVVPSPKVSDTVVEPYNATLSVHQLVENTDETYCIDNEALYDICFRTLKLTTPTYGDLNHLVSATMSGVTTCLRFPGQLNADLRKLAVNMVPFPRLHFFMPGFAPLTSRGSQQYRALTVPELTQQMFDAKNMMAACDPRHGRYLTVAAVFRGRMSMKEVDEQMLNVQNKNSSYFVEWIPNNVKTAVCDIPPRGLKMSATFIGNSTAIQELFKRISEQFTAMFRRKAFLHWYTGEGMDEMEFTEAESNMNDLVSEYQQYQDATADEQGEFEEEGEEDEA

For `COc1ccc(-c2n[nH]c3ncc(-c4ccc(C)cc4N)cc23)cc1`, the IC50 in assay [1], in [2] and in assay [3] was greater than 30 µM throughout.

As for `COc1cc(-c2n[nH]c3ncc(-c4ccc(Br)cc4)cc23)cc(OC)c1OC`, the IC50 in assay [1] was found to be 20.2 µM; in [2] it was 17.4 µM; in [3], 10.9 µM.

In the case of `COc1cc(-c2n[nH]c3ncc(-c4cccc(C)c4)cc23)cc(OC)c1OC`, the IC50 in assay [1] is 0.051 µM; in [2] it was greater than 30 µM; in assay [3] it was 0.086 µM.

As for `COc1cc(-c2n[nH]c3ncc(-c4ccc(Cl)cc4)cc23)cc(OC)c1OC`, the IC50 in assay [1] is 4.82 µM; in [2] it was 14.6 µM; in assay [3], 0.87 µM.

For the compound `COc1ccc(-c2cnc3[nH]nc(-c4cc(OC)c(OC)c(OC)c4)c3c2)c(N)c1`, the 50% inhibitory concentration (IC50) in assay [1] stood at 3.73 µM; in assay [2] it was 5.36 µM; in assay [3], 1.44 µM.

In the case of `COc1cc(-c2n[nH]c3ncc(-c4ccc(F)cc4)cc23)cc(OC)c1OC`, the IC50 in assay [1] was 2.31 µM; in assay [2] it was greater than 30 µM; in assay [3], 0.89 µM.

Take `COc1ccc(-c2cnc3[nH]nc(-c4cc(OC)c(OC)c(OC)c4)c3c2)cc1`: the IC50 in assay [1] is 0.13 µM; in assay [2], greater than 30 µM; in assay [3] it was 0.28 µM.

Take `COc1cccc(-c2cnc3[nH]nc(-c4cc(OC)c(OC)c(OC)c4)c3c2)c1`: the IC50 in assay [1] worked out at 1.91 µM; in assay [2], 7.66 µM; in [3], 0.46 µM.

As for `COc1cc(-c2n[nH]c3ncc(-c4ccc(C)cc4N)cc23)cc(OC)c1OC`, the IC50 in [1] stood at 0.23 µM; in assay [2], 7.83 µM; in assay [3], 0.16 µM.

Take `COc1ccc(-c2n[nH]c3ncc(-c4ccc(C)cc4)cc23)cc1`: the IC50 in [1], in assay [2] and in [3] was greater than 30 µM each time.

On to `CNc1cc(F)ccc1-c1cnc2[nH]nc(-c3cc(OC)c(OC)c(OC)c3)c2c1`, for which the IC50 in [1] turned out to be 3.76 µM; in assay [2], 4.27 µM; in assay [3], 1.67 µM.

On to `COc1cc(-c2n[nH]c3ncc(-c4ccc(Br)cc4N)cc23)cc(OC)c1OC`, for which the IC50 in assay [1] amounted to 5.52 µM; in assay [2] it was 8.47 µM; in [3], 2.61 µM.

Take `COc1cc(-c2n[nH]c3ncc(-c4ccc(F)cc4N)cc23)cc(OC)c1OC`: the IC50 in [1] came out at 0.4 µM; in assay [2], 1.31 µM; in assay [3], 0.081 µM.

In the case of `COc1cc(-c2n[nH]c3ncc(-c4cc(C)ccc4N)cc23)cc(OC)c1OC`, the IC50 in assay [1] is 0.62 µM; in assay [2], 4.43 µM; in assay [3], 0.38 µM.

For `COc1ccc(-c2n[nH]c3ncc(-c4ccc(C)cc4N)cc23)cc1OC`, the IC50 in assay [1], in [2] and in [3] was greater than 30 µM in each case.

On to `CNc1cc(C)ccc1-c1cnc2[nH]nc(-c3cc(OC)c(OC)c(OC)c3)c2c1`, for which the IC50 in assay [1] was 6.31 µM; in assay [2], 9.25 µM; in assay [3] it was 3.84 µM.

For the compound `COc1ccc(-c2n[nH]c3ncc(-c4ccc(C)cc4)cc23)cc1OC`, the IC50 in assay [1], in [2] and in [3] was greater than 30 µM in each case.

In the case of `COc1cc(-c2n[nH]c3ncc(-c4ccc(Cl)cc4N)cc23)cc(OC)c1OC`, the IC50 was 0.58 µM in assay [1], 3.24 µM in assay [2] and 0.36 µM in assay [3].

As to `COc1cc(C(=O)c2csc(-c3ccccc3)n2)cc(OC)c1OC`, the values for the IC50 in [1], in assay [3] and in assay [4] were 0.018 µM, 0.024 µM and 25.8 µM, respectively. Besides, the outcome in assay [5], in [6], in assay [7], in assay [8], in [9] and in assay [10] was Active. For the same compound, the inhibition result in assay [11] is “Active”.

As for `CNc1cc(Cl)ccc1-c1cnc2[nH]nc(-c3cc(OC)c(OC)c(OC)c3)c2c1`, the IC50 came out at 8.48 µM in assay [1], 14 µM in assay [2] and 6.49 µM in [3].

`COc1cc(-c2n[nH]c3ncc(-c4ccccc4N)cc23)cc(OC)c1OC`: the IC50 stood at 4.37 µM in assay [1], 1.42 µM in assay [2] and 2.55 µM in assay [3].

For `COc1ccc(N)c(-c2cnc3[nH]nc(-c4cc(OC)c(OC)c(OC)c4)c3c2)c1`, the results for the IC50 in assay [1], in assay [2] and in assay [3] were 9.51 µM, 10.2 µM and 4.93 µM, respectively.

As for `COc1cc(-c2n[nH]c3ncc(-c4ccccc4)cc23)cc(OC)c1OC`, the figures for the IC50 in assay [1], in assay [2] and in assay [3] were 0.037 µM, 0.65 µM and 0.057 µM, respectively.

Regarding `COc1cc(-c2n[nH]c3ncc(-c4ccc(C)cc4)cc23)cc(OC)c1OC`, the IC50 in [1] was 0.013 µM; in [2] it was 0.082 µM; in assay [3] it was 0.045 µM; in [4] it was 37.5 µM. For the same compound, the result in assay [12], in assay [13] and in assay [14] was Active. Further, in [15], the Activity was 59.62%. The inhibition result in assay [16] is “Dose-dependent effect”. The inhibition entry in assay [17] was “Active”.
